Test results reported in ChEMBL document CHEMBL1158116, “Prenylated flavonoids from the root bark of Berchemia discolor, a Tanzanian medicinal plant” (2006).
≈ marks a conversion by molar mass, not a printed value. Calls of active or inactive are those of the source. The rule behind the calls is not given here.

How the values were obtained:
LNCaP [1] = assay: Cytotoxicity against human LNCAP cells; assay type: functional; details: read-out: ED50 (the source's name)
How it was run: (§1)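 Panel of three human cancer lines (Lu1, LNCaP, MCF-7). Cytotoxicity expressed as ED50 in µg/mL.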

Lu1 [2] = assay: Cytotoxicity against human Lu1 cells; assay type: functional; details: read-out: ED50 (the source's name); how it was run: as §1
MCF7 [3] = assay: Cytotoxicity against human MCF7 cells; assay type: functional; details: read-out: ED50 (the source's name); how it was run: as §1
Lu1 [4] = assay: Inhibition of human Lu1 cells propagated in hollow fibers via subcutaneous site of immunodeficient NCr nu/nu mouse at 10 to 40 mg/kg, ip once daily after 7 days of implantation; assay type: functional, organism-based
How it was run: (§2)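 In vivo hollow fiber model in immunodeficient mice. Fibers loaded with Lu1, LNCaP or MCF-7 cells were implanted subcutaneously or intraperitoneally. Vehicle or drug was given ip once daily at 10, 20 or 40 mg/kg on days 3-6 after implantation. Mice were sacrificed on day 7, and fibers were retrieved and analysed for growth inhibition versus vehicle.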

LNCaP [5] = assay: Inhibition of human LNCAP cells propagated in hollow fibers via intraperitoneal site of immunodeficient NCr nu/nu mouse at 10 to 40 mg/kg, ip once daily after 7 days of implantation relative to control; assay type: functional; details: dose mg/kg 10-40; how it was run: as §2
MCF7 [6] = assay: Inhibition of human MCF7 cells propagated in hollow fibers via subcutaneous site of immunodeficient NCr nu/nu mouse at 10 to 40 mg/kg, ip once daily after 7 days of implantation; assay type: functional, organism-based; how it was run: as §2

CC1(C)C=Cc2c(cc(O)c3c2OCC(c2cc4c(cc2O)OCO4)C3=O)O1 (racemic) [DISCOLORANONE A]
EC50 (LNCaP [1]): > 5 µg/mL
EC50 (Lu1 [2]): > 5 µg/mL
EC50 (MCF7 [3]): > 5 µg/mL

C=C(CO)[C@H]1Cc2c(ccc3c2O[C@@H]2COc4cc(OC)c(OC)cc4[C@]2(O)C3=O)O1 [DABINOL]
EC50 (LNCaP [1]): 5.4 µg/mL (≈ 12.7 µM)
EC50 (Lu1 [2]): 3.1 µg/mL (≈ 7.27 µM)
EC50 (MCF7 [3]): 13.1 µg/mL (≈ 30.7 µM)

CC1(C)C=Cc2c(ccc3c2OCC2c4cc5c(cc4OC32)OCO5)O1 (stereo not given) [LEIOCARPIN]
EC50 (LNCaP [1]): > 5 µg/mL
EC50 (Lu1 [2]): > 5 µg/mL
EC50 (MCF7 [3]): > 5 µg/mL

COc1ccc(C2COc3c(ccc4c3C=CC(C)(CCC=C(C)C)O4)C2)c(O)c1 (stereo not given) [HEMINITIDULAN]
EC50 (LNCaP [1]): > 5 µg/mL
EC50 (Lu1 [2]): > 5 µg/mL
EC50 (MCF7 [3]): > 5 µg/mL

COc1ccc([C@H]2COc3c4c(cc(O)c3C2=O)OC(C)(CCC=C(C)C)C=C4)c(O)c1O (stereo not given in full) [DISCOLORANONE]
EC50 (LNCaP [1]): 6.4 µg/mL (≈ 14.1 µM)
EC50 (Lu1 [2]): 9.6 µg/mL (≈ 21.2 µM)
EC50 (MCF7 [3]): 3.6 µg/mL (≈ 7.96 µM)

COc1ccc([C@H]2COc3c(ccc4c3C=CC(C)(CCC=C(C)C)O4)C2)c(O)c1O (stereo not given in full) [NITIDULIN]
Activity (Lu1 [4]): inactive
EC50 (LNCaP [1]): 4.1 µg/mL (≈ 9.7 µM)
inhibition (INH) (LNCaP [5]): 49%
EC50 (Lu1 [2]): 4.2 µg/mL (≈ 9.94 µM)
EC50 (MCF7 [3]): 3.5 µg/mL (≈ 8.28 µM)
Activity (MCF7 [6]): inactive

CC(C)=CCCC1(C)C=Cc2c(ccc3c2OCC(c2cc4c(cc2O)OCO4)C3)O1 (stereo not given) [NITIDULAN]
EC50 (LNCaP [1]): > 5 µg/mL
EC50 (Lu1 [2]): > 5 µg/mL
EC50 (MCF7 [3]): > 5 µg/mL

CC1(C)C=Cc2c(c(O)cc3c2OCC(c2cc4c(cc2O)OCO4)C3)O1 (stereo not given) [LEIOCINOL]
EC50 (LNCaP [1]): > 5 µg/mL
EC50 (Lu1 [2]): > 5 µg/mL
EC50 (MCF7 [3]): > 5 µg/mL

CC1(C)C=Cc2c(cc3c(c2O)C(=O)[C@@H](c2cc4c(cc2O)OCO4)CO3)O1 [(3S)-ISODISCOLORANONE A]
EC50 (LNCaP [1]): > 5 µg/mL
EC50 (Lu1 [2]): > 5 µg/mL
EC50 (MCF7 [3]): > 5 µg/mL

COc1ccc([C@]2(O)COc3c(ccc4c3C=CC(C)(C)O4)C2)c(O)c1
EC50 (LNCaP [1]): > 5 µg/mL
EC50 (Lu1 [2]): > 5 µg/mL
EC50 (MCF7 [3]): > 5 µg/mL

C=C(CO)[C@H]1Cc2c(ccc3c2O[C@@H]2COc4cc(OC)c(OC)cc4[C@@H]2C3=O)O1 [AMORPHIGENIN]
EC50 (LNCaP [1]): 7.9 µg/mL (≈ 19.2 µM)
EC50 (Lu1 [2]): 4.8 µg/mL (≈ 11.7 µM)
EC50 (MCF7 [3]): > 20 µg/mL

CC1(C)C=Cc2c(c(O)cc3c2OC[C@@H]2c4cc5c(cc4O[C@H]32)OCO5)O1
EC50 (LNCaP [1]): > 5 µg/mL
EC50 (Lu1 [2]): > 5 µg/mL
EC50 (MCF7 [3]): > 5 µg/mL

COc1ccc([C@H]2COc3cc4c(c(O)c3C2=O)C=CC(C)(CCC=C(C)C)O4)c(O)c1O (stereo partly drawn) [(3S)-ISODISCOLORANONE B]
EC50 (LNCaP [1]): > 5 µg/mL
EC50 (Lu1 [2]): > 5 µg/mL
EC50 (MCF7 [3]): > 5 µg/mL

CC1(C)C=Cc2c(ccc3c2OCC(c2cc4c(cc2O)OCO4)C3)O1 (stereo not given) [LEIOCIN]
EC50 (LNCaP [1]): > 5 µg/mL
EC50 (Lu1 [2]): > 5 µg/mL
EC50 (MCF7 [3]): > 5 µg/mL
